Data published in ChEMBL document CHEMBL1149612, “Synthesis and antiproliferative activity of clausine E, mukonine, and koenoline bioisosteres” (Bioorg Med Chem, 2007).

Legend:
[1] = tested on: SW480; assay: Cell cycle arrest in SW480 cells by accumulation at G2/M phase at 100 uM after 72 hrs; format: functional, Homo sapiens
Outline: (§1)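 Colorectal cells given 100 µM compound for 72 h. Afterwards 10^6 cells/mL were resuspended in propidium iodide solution and held overnight at 4 °C, then run on flow cytometry. Doublets and aggregates were gated out on FL2-area/FL2-width before calculating the percentage of cells in G1, S and G2/M phases.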

[2] = tested on: HCT-116; assay: Cell cycle arrest in HCT116 cells by accumulation at G2/M phase at 100 uM after 72 hrs; format: functional, Homo sapiens; outline: as §1
[3] = tested on: SW480; assay: Cell cycle arrest in SW480 cells by accumulation at G1 phase at 100 uM after 72 hrs; format: functional, Homo sapiens; outline: as §1
[4] = tested on: SW48; assay: Cell cycle arrest in SW48 cells by accumulation at G1 phase at 100 uM after 72 hrs; format: functional, Homo sapiens; outline: as §1
[5] = tested on: SW480; assay: Antiproliferative activity against human SW480 cells after 72 hrs; format: functional, cell-based; conditions: SW480, 72 h
Outline: (§2)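 Asynchronously growing cells seeded at 5 × 10^3 cells/well and held 24 h in medium, then exposed to drug for 72 h; MTT reagent (5 mg/mL stock) added. Growth taken as absorbance of treated wells as percent of untreated controls. IC50 is the dose giving 50% growth inhibition versus untreated cells. Five separate experiments, each in triplicate; mean ± SD.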

[6] = tested on: SW48; assay: Cell cycle arrest in SW48 cells by accumulation at S phase at 100 uM after 72 hrs; format: functional, Homo sapiens; outline: as §1
[7] = Antiproliferative activity against human Mes-sa cells after 72 hrs; format: functional, cell-based
Outline: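 Cells seeded at 5 × 10^3 cells/well and allowed 24 h in medium before compound addition. Exposure lasted 72 h, followed by MTT read-out. Growth was expressed as absorbance relative to untreated controls, and IC50 was taken as the dose giving 50% growth inhibition. Five separate experiments were run, each in triplicate, reported as mean ± SD.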

[8] = tested on: SW48; assay: Antiproliferative activity against human SW48 cells after 72 hrs; format: functional, cell-based; conditions: SW48, 72 h; outline: as §2
[9] = tested on: SW480; assay: Cell cycle arrest in SW480 cells by accumulation at S phase at 100 uM after 72 hrs; format: functional, Homo sapiens; outline: as §1
[10] = tested on: SW48; assay: Cell cycle arrest in SW48 cells by accumulation at G2/M phase at 100 uM after 72 hrs; format: functional, Homo sapiens; outline: as §1
[11] = tested on: MCF7; assay: Antiproliferative activity against human MCF7 cells after 72 hrs; format: functional, cell-based; conditions: MCF7, 72 h; outline: as §2
[12] = tested on: HCT-116; assay: Cell cycle arrest in HCT116 cells by accumulation at S phase at 100 uM after 72 hrs; format: functional, Homo sapiens; outline: as §1
[13] = tested on: HCT-116; assay: Cell cycle arrest in HCT116 cells by accumulation at G1 phase at 100 uM after 72 hrs; format: functional, Homo sapiens; outline: as §1
[14] = tested on: HCT-116; assay: Antiproliferative activity against human HCT116 cells after 72 hrs; format: functional, cell-based; conditions: HCT-116, 72 h; outline: as §2

Row | SMILES | Activity [1] [%] | Activity [2] [%] | Activity [3] [%] | Activity [4] [%] | IC50 [5] [µM] | Activity [6] [%] | IC50 [7] [µM] | IC50 [8] [µM] | Activity [9] [%] | Activity [10] [%] | IC50 [11] [µM] | Activity [12] [%] | Activity [13] [%] | IC50 [14] [µM]
1 | COC(=O)c1cc(O)c2[nH]c3ncccc3c2c1 | 14.7 | 14.3 | 58.7 | 62.4 | 8.8 | 18.9 | 16 | 9 | 26.5 | 18.7 | 11 | 29.1 | 56.6 | 7.1
2 | COC(=O)c1cc(OC)c2[nH]c3ncccc3c2c1 | 11.9 | 16.4 | 60.7 | 59 | 4.7 | 23 | 144 | 5.6 | 27.3 | 18.1 | 4.4 | 31 | 52.6 | 8.6
3 | COc1cc(CO)cc2c1[nH]c1ncccc12 | 14.7 | 29.3 | 52.3 | 57.4 | 63.1 | 9.7 | 65 | 21.1 | 33 | 32.4 | 58 | 17.4 | 53.3 | 36.6
4 | COC(=O)c1cc(O)c2[nH]c3ccccc3c2c1 [CLAUSINE E] | 25.7 | 28 | 59.9 | 65.6 | 4.8 | 12.5 | 35 | 21 | 17.5 | 21.9 | 0.6 | 12.1 | 60 | 1.9
5 | O=c1[nH]cc(F)c(=O)[nH]1 [FLUOROURACIL] |  |  |  |  | 3.5 |  |  | 5.3 |  |  | 0.3 |  |  | 2.8
6 | COC(=O)c1cc(OC)c2[nH]c3ccccc3c2c1 [MUKONINE] | 10.3 | 11.7 | 55.8 | 76.7 | 72 | 14.1 | 80 | 62 | 33.8 | 9 | 30 | 17.4 | 70.8 | 43
